Data from ChEMBL document CHEMBL1133253, “Improved antibacterial activities of coumarin antibiotics bearing 5',5'-dialkylnoviose: biological activity of RU79115” (Bioorg Med Chem Lett, 2000).
≈ marks a conversion by molar mass, not a printed value.

Experiments:
[1] = test system: Enterococcus; experiment: Minimum inhibitory concentration evaluated against enterococci species resistant to vancomycin [65]*; format: functional
[2] = test system: Enterococcus; experiment: Minimum inhibitory concentration evaluated against enterococci species resistant to vancomycin and teicoplanin [17]*; format: functional
[3] = test system: Enterococcus; experiment: Minimum inhibitory concentration evaluated against enterococci species susceptible to vancomycin [26]*; format: functional
[4] = test system: Enterococcus; experiment: In vitro anti-enterococcal activity against enterococci species resistant to vancomycin [65]* expressed as geometric mean; format: functional
[5] = test system: Enterococcus; experiment: In vitro anti-enterococcal activity against enterococci species resistant to vancomycin and teicoplanin [17]* expressed as geometric mean; format: functional
[6] = test system: Enterococcus; experiment: In vitro anti-enterococcal activity against enterococci species susceptible to vancomycin [26]* expressed as geometric mean; format: functional
[7] = test system: Mus musculus; experiment: Minimum inhibitory concentration of the subcutaneously administered compound evaluated against Staphylococcus aureus HT-18 strain in mice (SC); format: functional
[8] = test system: Mus musculus; experiment: Minimum inhibitory concentration of the subcutaneously administered compound evaluated against Enterococci faecalis D2HT6 strain in mice; format: functional
[9] = test system: Mus musculus; experiment: Minimum inhibitory concentration of the subcutaneously administered compound evaluated against Enterococci faecium D3HT7 strain in mice (po); format: functional
[10] = test system: Mus musculus; experiment: Minimum inhibitory concentration of the subcutaneously administered compound evaluated against Streptococcus pyogenes A1UC1 strain in mice (po); format: functional
[11] = test system: Mus musculus; experiment: Minimum inhibitory concentration of the subcutaneously administered compound evaluated against […] B1HT3 strain in mice (po); format: functional
[12] = test system: Mus musculus; experiment: Minimum inhibitory concentration of the subcutaneously administered compound evaluated against vancomycin resistant Enterococci faecium D3HM4 strain in mice (po); format: functional
[13] = test system: Mus musculus; experiment: Minimum inhibitory concentration of the subcutaneously administered compound evaluated against vancomycin resistant Enterococci faecium D3HT12 strain in mice (po); format: functional
[14] = test system: Mus musculus; experiment: Protective dose of subcutaneously administered compound against intraperitoneally-induced septicaemia model (Streptococcus pyogenes A1UC1 strain) in murine; format: functional; conditions: sc, read-out: PD50
Method in brief: (§1)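 Murine septicaemia was induced by intraperitoneal infection, and the compound was given subcutaneously. PD50 was derived by probit analysis.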

[15] = test system: Mus musculus; experiment: Protective dose of subcutaneously administered compound against intraperitoneally-induced septicaemia model ([…] B1HT3 strain) in murine; format: functional; conditions: sc, read-out: PD50; method in brief: as §1
[16] = test system: Mus musculus; experiment: Protective dose of subcutaneously administered compound against intraperitoneally-induced septicaemia model (Staphylococcus aureus GR56 strain resistant to oxacillin) in murine; format: functional; conditions: sc, read-out: PD50; method in brief: as §1
[17] = test system: Mus musculus; experiment: Protective dose of subcutaneously administered compound against intraperitoneally-induced septicaemia model (Staphylococcus aureus HT18) in murine; format: functional; conditions: sc, read-out: PD50; method in brief: as §1
[18] = test system: pneumococci; experiment: In vitro anti-streptococcal activity against pneumococci resistant to penicillin [29]* expressed as geometric mean; format: functional
[19] = Minimum inhibitory concentration evaluated against pneumococci resistant to penicillin [29]*; format: functional
[20] = test system: Staphylococcus sp.; experiment: Minimum inhibitory concentration evaluated against Staphylococcus species [91]*; format: functional
Method in brief: (§2)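 Two-fold agar dilution MIC, in µg/mL, against Staphylococcus panels grouped by resistance phenotype (oxacillin and/or ofloxacin resistant). Per-panel values are reported as the geometric mean and MIC90 across strains; the strain count per panel is given in brackets.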

[21] = test system: Staphylococcus sp.; experiment: Minimum inhibitory concentration evaluated against Staphylococcus species resistant to ofloxacin [59]*; format: functional; method in brief: as §2
[22] = test system: Staphylococcus sp.; experiment: Minimum inhibitory concentration evaluated against Staphylococcus species resistant to oxacillin [66]*; format: functional; method in brief: as §2
[23] = test system: Staphylococcus sp.; experiment: Minimum inhibitory concentration evaluated against Staphylococcus species resistant to oxacillin and ofloxacin [47]*; format: functional; method in brief: as §2
[24] = test system: Streptococcus sp.; experiment: In vitro anti-streptococcal activity against Streptococci species (viridans) [25]* expressed as geometric mean; format: functional
[25] = test system: Streptococcus sp.; experiment: In vitro anti-streptococcal activity against Streptococci species [38]* expressed as geometric mean; format: functional
[26] = test system: Streptococcus sp.; experiment: Minimum inhibitory concentration evaluated against Streptococci species (viridans) [25]*; format: functional
[27] = test system: Streptococcus sp.; experiment: Minimum inhibitory concentration evaluated against Streptococci species [38]*; format: functional
[28] = test system: Mus musculus; experiment: Protective dose of subcutaneously administered compound against intraperitoneally-induced septicaemia model (vancomycin resistant Enterococci faecium D3HT12 strain ) in murine; format: functional; conditions: sc, read-out: PD50; method in brief: as §1
[29] = test system: Mus musculus; experiment: Protective dose of subcutaneously administered compound against intraperitoneally-induced septicaemia model (Enterococci faecalis D2HT6 strain) in murine; format: functional; conditions: sc, read-out: PD50; method in brief: as §1
[30] = test system: Mus musculus; experiment: Protective dose of subcutaneously administered compound against intraperitoneally-induced septicaemia model (Enterococci faecium D3HT7 strain ) in murine; format: functional; conditions: sc, read-out: PD50; method in brief: as §1
[31] = test system: Mus musculus; experiment: Protective dose of subcutaneously administered compound against intraperitoneally-induced septicaemia model (vancomycin resistant Enterococci faecium D3AP9 strain ) in murine; format: functional; conditions: sc, read-out: PD50; method in brief: as §1
[32] = test system: Mus musculus; experiment: Protective dose of subcutaneously administered compound against intraperitoneally-induced septicaemia model (vancomycin resistant Enterococci faecium D3HM3 strain ) in murine; format: functional; conditions: sc, read-out: PD50; method in brief: as §1
[33] = test system: Mus musculus; experiment: Protective dose of subcutaneously administered compound against intraperitoneally-induced septicaemia model (vancomycin resistant Enterococci faecium D3HM4 strain ) in murine; format: functional; conditions: sc, read-out: PD50; method in brief: as §1
[34] = test system: Mus musculus; experiment: Minimum inhibitory concentration of the subcutaneously administered compound evaluated against vancomycin resistant Enterococci faecium D3AP9 strain in mice (po); format: functional
[35] = test system: Mus musculus; experiment: Minimum inhibitory concentration of the subcutaneously administered compound evaluated against vancomycin resistant Enterococci faecium D3HM3 strain in mice (po); format: functional
[36] = test system: Mus musculus; experiment: Minimum inhibitory concentration of the subcutaneously administered compound evaluated against Staphylococcus aureus GR56 strain resistant to oxacillin in mice (sc)
[37] = test system: Mus musculus; experiment: Minimum inhibitory concentration of the subcutaneously administered compound evaluated against Staphylococcus aureus HT-17 strain in mice (SC); format: functional
[38] = test system: Mus musculus; experiment: Minimum inhibitory concentration of the subcutaneously administered compound evaluated against […] PW3 strain in mice (SC); format: functional
[39] = test system: Mus musculus; experiment: Minimum inhibitory concentration of the subcutaneously administered compound evaluated against Staphylococcus aureus GO3 strain in mice (SC); format: functional
[40] = test system: Mus musculus; experiment: Protective dose of orally administered compound against intraperitoneally-induced septicaemia model ( vancomycin resistant Enterococci faecium D3HM3 strain) in murine; format: functional; conditions: po, read-out: PD50
Method in brief: (§3)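 PD50 was measured in a murine septicaemia model, with infection induced intraperitoneally with the named Gram-positive strain. Test compound was given orally and the PD50 was calculated by the probit method.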

[41] = test system: Mus musculus; experiment: Protective dose of orally administered compound against intraperitoneally-induced septicaemia model ( vancomycin resistant Enterococci faecium D3HM4 strain) in murine; format: functional; conditions: po, read-out: PD50; method in brief: as §3
[42] = test system: Mus musculus; experiment: Protective dose of orally administered compound against intraperitoneally-induced septicaemia model ( vancomycin resistant Enterococci faecium D3HT12 strain) in murine; format: functional; conditions: po, read-out: PD50; method in brief: as §3
[43] = test system: Mus musculus; experiment: Protective dose of orally administered compound against intraperitoneally-induced septicaemia model (Enterococci faecium D3HT7 strain) in murine; format: functional; conditions: po, read-out: PD50
[44] = test system: Mus musculus; experiment: Protective dose of subcutaneously administered compound against intraperitoneally-induced septicaemia model (Staphylococcus aureus GO3) in murine; format: functional; conditions: sc, read-out: PD50; method in brief: as §1
[45] = test system: Mus musculus; experiment: Protective dose of subcutaneously administered compound against intraperitoneally-induced septicaemia model (Staphylococcus aureus HT-17) in murine; format: functional; conditions: sc, read-out: PD50; method in brief: as §1
[46] = test system: Mus musculus; experiment: Protective dose of subcutaneously administered compound against intraperitoneally-induced septicaemia model ([…] PW3 strain) in murine; format: functional; conditions: sc, read-out: PD50; method in brief: as §1
[47] = test system: Mus musculus; experiment: Protective dose of orally administered compound against intraperitoneally-induced septicaemia model (Enterococci faecalis D2HT6 strain) in murine; format: functional; conditions: po, read-out: PD50; method in brief: as §3

SMILES: CN[C@H](CC(C)C)C(=O)N[C@H]1C(=O)N[C@@H](CC(N)=O)C(=O)N[C@H]2C(=O)N[C@H]3C(=O)N[C@H](C(=O)N[C@H](C(=O)O)c4cc(O)cc(O)c4-c4cc3ccc4O)[C@H](O)c3ccc(c(Cl)c3)Oc3cc2cc(c3O[C@@H]2O[C@H](CO)[C@@H](O)[C@H](O)[C@H]2O[C@H]2C[C@](C)(N)[C@H](O)[C@H](C)O2)Oc2ccc(cc2Cl)[C@H]1O [VANCOMYCIN]
- MIC90 [1]: > 20 µg/mL
- MIC90 [2]: > 20 µg/mL
- MIC90 [3]: 0.6 µg/mL (≈ 0.414 µM)
- GM [4]: 23.7
- GM [5]: 36.9
- GM [6]: 0.75
- MIC [7]: 1.2 µg/mL (≈ 0.828 µM)
- MIC [8]: 2.5 µg/mL (≈ 1.73 µM)
- MIC [9]: 2.5 µg/mL (≈ 1.73 µM)
- MIC [10]: 0.6 µg/mL (≈ 0.414 µM)
- MIC [11]: 0.3 µg/mL (≈ 0.207 µM)
- MIC [12]: > 40 µg/mL
- MIC [13]: > 40 µg/mL
- ED50 [14]: < 1.5 mg/kg
- ED50 [15]: 17.2 mg/kg
- ED50 [16]: 4 mg/kg
- ED50 [17]: 7.8 mg/kg
- GM [18]: 0.24
- MIC90 [19]: 0.3 µg/mL (≈ 0.207 µM)
- MIC90 [20]: 2.5 µg/mL (≈ 1.73 µM)
- MIC90 [21]: 2.5 µg/mL (≈ 1.73 µM)
- MIC90 [22]: 2.5 µg/mL (≈ 1.73 µM)
- MIC90 [23]: 2.5 µg/mL (≈ 1.73 µM)
- GM [24]: 0.4
- GM [25]: 0.35
- MIC90 [26]: 0.6 µg/mL (≈ 0.414 µM)
- MIC90 [27]: 0.6 µg/mL (≈ 0.414 µM)
- ED50 [28]: > 50 mg/kg
- ED50 [29]: 16.7 mg/kg
- ED50 [30]: 8.7 mg/kg
- ED50 [31]: > 50 mg/kg
- ED50 [32]: > 50 mg/kg
- ED50 [33]: > 50 mg/kg
- MIC [34]: > 40 µg/mL
- MIC [35]: > 40 µg/mL
- MIC [36]: 1.2 µg/mL (≈ 0.828 µM)

SMILES: CC(=O)NC[C@H]1CN(c2ccc(N3CCOCC3)c(F)c2)C(=O)O1 [LINEZOLID]
- MIC [37]: 1.2 µg/mL (≈ 3.56 µM)
- MIC [38]: 1.2 µg/mL (≈ 3.56 µM)
- MIC [39]: 2.5 µg/mL (≈ 7.41 µM)
- ED50 [40]: 2.1 mg/kg
- ED50 [41]: 8.6 mg/kg
- ED50 [42]: 1.8 mg/kg
- ED50 [43]: 2.4 mg/kg
- ED50 [44]: 8.7 mg/kg
- ED50 [45]: 5.8 mg/kg
- ED50 [46]: 3 mg/kg
- ED50 [47]: 4.2 mg/kg
